# The source made the active and inactive calls. The rule behind the calls is not given here.
# Tests used:
# [1] = Cytotoxicity against mouse peritoneal macrophages assessed as LDH release at 100 ug/ml after 24 hrs (reference value: 4 to 9 %); type: functional, Peritoneal macrophage cell
# [2] = Cytotoxicity against mouse peritoneal macrophages assessed as […] at 0.75 mM after 24 hrs (reference value: 10 %); type: functional, Peritoneal macrophage cell
# Method in brief: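 Thioglycolate-stimulated mouse peritoneal macrophages, 2-4 × 10^6 cells/dish, in duplicate. Compound dosed from Me2SO solution at 1 µL/mL, final 0.750 mM; control Me2SO only. At 24 h, units of N-acetyl-β-D-glucosaminidase (lysosomal marker) and LDH (cytoplasmic marker) released into medium were measured, ±15%.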
# [3] = tested on: Peritoneal macrophage cell; test: Induction of large vacuole formation in mouse peritoneal macrophages at 5 ug/ml; type: functional, cell-based
# [4] = tested on: Peritoneal macrophage cell; test: Induction of cell death in mouse peritoneal macrophages at 25 ug/ml; type: functional, cell-based
# P815 [5] = test: Induction of cell death in mouse P815 cells assessed as [51Cr] release at 100 ug/ml at 5 hrs (reference value: 10%); type: functional
# [6] = Induction of cell lysis in ox RBC at 0.375 mM measured at 1 hr (reference value: 1.7 %); type: cell-based, Bos taurus, Erythrocyte; conditions: cattle, ox red blood cells; read-out: Activity
# [7] = Induction of cell lysis in ox RBC at 0.375 mM measured at 4 hrs (reference value: 1.8 %); type: cell-based, Bos taurus, Erythrocyte; conditions: cattle, ox red blood cells; read-out: Activity
# [8] = Induction of cell lysis in ox RBC at 0.188 mM measured at 4 hrs (reference value: 1.8 %); type: cell-based, Bos taurus, Erythrocyte; conditions: cattle, ox red blood cells; read-out: Activity
# [9] = Induction of cell lysis in ox RBC at 0.188 mM measured at 1 hr (reference value: 1.7 %); type: cell-based, Bos taurus, Erythrocyte; conditions: cattle, ox red blood cells; read-out: Activity
# [10] = Induction of cell lysis in rabbit RBC at 0.188 to 0.375 mM measured at 1 to 4 hrs; type: cell-based, Oryctolagus cuniculus; conditions: erythrocyte, 375 µM
# Raji [11] = test: Cytotoxicity to human Raji cells; type: functional, cell-based
# Raji [12] = test: Cytotoxicity to human Raji cells at 40 ug/ml after 3 days; type: functional, cell-based
# HeLa = test: Cytotoxicity to human HeLa cells at 100 ug/ml after 24 hrs; type: functional, cell-based
# WI-38 = test: Cytotoxicity to human W138 cells; type: functional, cell-based
# RK13 = test: Cytotoxicity to rabbit RK13 cells; type: functional, cell-based; conditions: Oryctolagus cuniculus
# MRC5 [13] = test: Cytotoxicity to human MRC5 cells; type: functional, cell-based
# Mus musculus [14] = test: Toxicity in mouse at 500 mg/kg, ip after 10 days; type: organism-based; parameters: dose 500 mg/kg, route intraperitoneal; conditions: in vivo, 240 h
# Method in brief: (§1)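 Mice dosed ip; observed for 10 days.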
# Mus musculus [15] = test: Toxicity in mouse at 250 mg/kg, ip after 10 days; type: organism-based; parameters: dose 250 mg/kg, route intraperitoneal; conditions: in vivo, 240 h
# Method in brief: as §1
# [16] = tested on: Peritoneal macrophage cell; test: Induction of large vacuole formation in mouse peritoneal macrophages at 10 to 25 ug/ml; type: functional, cell-based
# [17] = tested on: Peritoneal macrophage cell; test: Induction of cell death in mouse peritoneal macrophages at 50 ug/ml; type: functional, cell-based
# P815 [18] = test: Induction of cell death in mouse P815 cells assessed as [51Cr] release at 50 ug/ml at 5 hrs; type: functional
# P815 [19] = test: Induction of cell death in mouse P815 cells assessed as [51Cr] release at 1 ug/ml at 5 hrs; type: functional
# P815 [20] = test: Induction of cell death in mouse P815 cells assessed as [51Cr] release at 3 ug/ml at 5 hrs; type: functional
# P815 [21] = test: Induction of cell death in mouse P815 cells assessed as [51Cr] release at 9 ug/ml at 5 hrs; type: functional
# P815 [22] = test: Induction of cell death in mouse P815 cells assessed as [51Cr] release at 27 ug/ml at 5 hrs; type: functional
# P815 [23] = test: Induction of cell death in mouse P815 cells assessed as [51Cr] release at 25 ug/ml at 5 hrs; type: functional
# P815 [24] = test: Induction of cell death in mouse P815 cells assessed as [51Cr] release at 75 ug/ml at 5 hrs; type: functional
# Raji [25] = test: Cytotoxicity to human Raji cells at 10 ug/ml after 3 days; type: functional, cell-based
# MRC5 [26] = test: Cytotoxicity to human MRC5 cells at 10 ug/ml after 3 days; type: functional, cell-based
compound,measurement,setting,value
Cn1ccnc1 [1-METHYLIMIDAZOLE],pKa,physchem,7
CCCCCCCCCn1ccnc1,pKa,physchem,6.6
Cc1ccncc1,pKa,physchem,6
CCCCCCCCNCC(F)(F)F,Activity,[1],7%
same,Activity,[2],19%
same,pKa,physchem,5.9
CNCC(F)(F)F,pKa,physchem,6
CCCCCCCCCCCCNCC(F)(F)F,Activity,[1],10%
same,Activity,[2],27%
same,Activity,[3],Active
same,Activity,[4],Active
same,Activity,P815 [5],21%
same,"hemolysis at 1 h, 375 µM",[6],5.2%
same,"hemolysis at 4 h, 375 µM",[7],6.5%
same,"hemolysis at 4 h, 188 µM",[8],7.3%
same,"hemolysis at 1 h, 188 µM",[9],4.2%
same,Activity,[10],Non-toxic
same,Activity,Raji [11],Active
same,Activity,Raji [12],Active
same,Activity,HeLa,Active
same,Activity,WI-38,Active
same,Activity,RK13,Active
same,Activity,MRC5 [13],Active
same,Activity,Mus musculus [14],Non-toxic
same,pKa,physchem,5.5
CCCCCCCCCCCCCCNCC(F)(F)F,Activity,[1],5%
same,Activity,[2],25%
CCCCCCCCCCNCC(F)(F)F,Activity,[1],12%
same,Activity,[2],32%
CCCCCCCCCCCCNCC(F)F,Activity,P815 [5],45%
same,Activity,Mus musculus [14],Toxic
same,Activity,Mus musculus [15],Non-toxic
same,pKa,physchem,7.5
CCCCCCCCCCCCCc1ccncc1,Activity,[16],Active
same,Activity,[17],Active
same,Activity,P815 [5],10%
same,Activity,Raji [11],Active
same,Activity,Raji [12],Active
same,Activity,WI-38,Active
same,Activity,RK13,Active
same,Activity,MRC5 [13],Active
same,Activity,Mus musculus [14],Non-toxic
same,pKa,physchem,5.9
CCCCCCCCCCCCCCCCCCNCC(F)(F)F,Activity,[1],5%
same,pKa,physchem,4.7
CCCNCC(F)(F)F,Activity,[1],10%
CCCCCCCCCCCCCc1ccccn1,pKa,physchem,5.6
CCCCCCCCCCCCCCCCNCC(F)(F)F,Activity,[1],63%
same,pKa,physchem,5.2
CCCCCCCCCCCCN [DODECYLAMINE],"hemolysis at 1 h, 375 µM",[6],100%
same,"hemolysis at 4 h, 375 µM",[7],100%
same,"hemolysis at 4 h, 188 µM",[8],100%
same,"hemolysis at 1 h, 188 µM",[9],100%
CCCCCNCC(F)(F)F,Activity,[1],4%
same,Activity,[2],14%
CCCCCCCCCCCCn1ccnc1,Activity,P815 [18],94%
same,Activity,P815 [19],10%
same,Activity,P815 [20],11%
same,Activity,P815 [21],11%
same,Activity,P815 [22],93%
CCCCCCCCCCCCN1CCOCC1,Activity,P815 [5],85%
same,Activity,P815 [23],13%
same,Activity,P815 [18],14%
same,Activity,P815 [24],15%
same,Activity,Raji [25],Active
same,Activity,MRC5 [26],Active
same,pKa,physchem,7.6

# — ChEMBL document CHEMBL3244167, “Lysosomotropic agents. 1. Synthesis and cytotoxic action of lysosomotropic detergents” (J Med Chem, 1979)
